Screening data from PubChem BioAssay.
A selection: hits, their analogues and other compounds. The true share with any hit is near 4.5%.
CHO parental Ca: signal in parental CHO cells, OX1R antagonist counter-screen. parental CHO-K1, ATP-induced calcium, Fluo-8 fluorescence. inhibition, % at 5.6 µM. 0.63% of 330,000 active;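 active = inhibition above that plate's mean sample inhibition plus 3 SD, cut at about 26% in these data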;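 note: 0% = ATP-challenged DMSO wells and 100% = DMSO wells without ATP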
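material = parental CHO cells | also added = ATP as calcium-mobilizing challenge | dosing = single point at 5.6 µM | detection = intracellular calcium via Fluo-8 no-wash fluorescent dye | read-out = % inhibition | benchmarks = low control ATP plus DMSO, high control DMSO only | repeats = one well per compound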
TAAR1 agonist: agonists of human TAAR1; CHO RD-HGA16 TAAR1, Fluo-8 calcium fluorescence; vehicle wells 0%, saturating PEA agonist 100%; activation, % at 3 µM; 0.99% of 360,000 active;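 active = activation above the mean activation of all test compounds in the run plus 3 SD, cut at about 38% in these data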
Target sequence (Q96RJ0 whole entry, looked up): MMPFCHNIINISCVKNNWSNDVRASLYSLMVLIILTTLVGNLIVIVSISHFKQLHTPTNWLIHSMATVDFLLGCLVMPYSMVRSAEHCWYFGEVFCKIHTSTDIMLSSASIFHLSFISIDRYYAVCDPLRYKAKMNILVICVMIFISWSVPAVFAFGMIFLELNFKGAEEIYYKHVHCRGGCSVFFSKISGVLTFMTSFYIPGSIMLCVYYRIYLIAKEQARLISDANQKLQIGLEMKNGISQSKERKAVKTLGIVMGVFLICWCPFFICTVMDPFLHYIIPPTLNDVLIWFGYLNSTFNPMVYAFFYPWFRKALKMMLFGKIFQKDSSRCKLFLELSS
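Assay system: CHO-derived RD-HGA16 cells with stable Gα16 and human TAAR1; timing: 17-24 h seeding, 75 min 37 °C dye, 30 min RT; read-out: % activation from peak over basal fluorescence ratio, DMSO-to-PEA scaled; measured by: kinetic Fluo-8 calcium fluorescence; benchmarks: low control DMSO, high control PEA (EC100); doses: 3 µM single concentration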
OX1R antag-1: antagonists of human orexin 1 receptor. O43613. CHO/OX1R cells, Fluo-8 calcium fluorescence, orexin A. inhibition, % at 5 µM. 0.43% of 330,000 active. AID 434989;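 active = inhibition above its plate's threshold, mean inhibition of all tested compounds on the plate plus 3 SD, cut at about 37% in these data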;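 note: 0% = orexin A challenge wells and 100% = SB-334867-A antagonist wells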
Target sequence (O43613 whole entry, looked up): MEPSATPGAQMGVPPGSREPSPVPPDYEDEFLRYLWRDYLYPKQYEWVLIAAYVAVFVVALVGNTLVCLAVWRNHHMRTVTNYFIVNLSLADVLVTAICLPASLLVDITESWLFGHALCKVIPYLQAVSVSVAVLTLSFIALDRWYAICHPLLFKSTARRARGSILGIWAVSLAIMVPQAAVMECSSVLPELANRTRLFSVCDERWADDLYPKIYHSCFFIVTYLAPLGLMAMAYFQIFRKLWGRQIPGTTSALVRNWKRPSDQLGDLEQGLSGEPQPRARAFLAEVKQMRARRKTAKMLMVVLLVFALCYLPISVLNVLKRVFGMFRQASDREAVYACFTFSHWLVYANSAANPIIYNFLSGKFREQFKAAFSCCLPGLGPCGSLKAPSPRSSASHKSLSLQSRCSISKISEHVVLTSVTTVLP
OX1R antag-2: antagonists of human orexin 1 receptor (OX1R) | OX1R-expressing cells, FRET antagonist read-out | inhibition, % at 6.6 µM | 1.8% of 330,000 active | O43613 | AID 485270; in the data active = inhibition mostly above about 38%, no sharp cut-off; inactive = mostly below about 40%;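 note: 0% = agonist challenge alone and 100% = reference antagonist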
GPR7 antagonist: human neuropeptides B/W receptor 1 antagonism; inhibition, % at 4.4 µM; 1.1% of 290,000 active; AID 1861; P48145; GPR7-expressing cells, fluorescence antagonist assay; in the data active = inhibition above about 16%, passing the limit was not always enough;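 note: cells stimulated with the agonist NPW; 0% = agonist with vehicle and 100% = vehicle without agonist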
TAAR1 antagonist: antagonists of human TAAR1. 1.5% of 360,000 active. AID 624466. CHO RD-HGA16 TAAR1, Fluo-8 calcium fluorescence, antagonist. inhibition, % at 3 µM;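 active = inhibition above a per-plate cutoff, the mean inhibition of test compounds on that plate plus 3 SD, cut at about 49% in these data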;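 note: 0% = DMSO plus EC80 beta-PEA response and 100% = DMSO alone without agonist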
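System: RD-HGA16 CHO cells with stable hTAAR1 and Gα16 | Probe or stimulus: EC80 β-phenethylamine stimulus | Dosing: 3 µM, single point | Times: Dye loading 75 min at 37 °C, then 30 min room temperature | Measured by: Fluo-8 calcium-sensitive fluorescence | Read-out basis: % inhibition of agonist calcium response | Replicates: n of 1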
GPR7 antag conf: confirmation of human GPR7 antagonists; shares compounds with GPR7 antagonist; GPR7-expressing cells, calcium fluorescence antagonist mode; inhibition, % at 4.4 µM; 52% of 2,400 active; AID 1952; in the data active = inhibition above about 24%;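 note: stimulated with the GPR7 agonist NPW; 0% = agonist plus vehicle and 100% = vehicle alone without agonist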
MCHR1 antag: counter-screen for GPR7 antagonists: antagonists of human MCHR1 | shares compounds with GPR7 antagonist | MCHR1-expressing cells, fluorescence antagonist assay | inhibition, % at 4.4 µM | 62% of 2,400 active | AID 2148; in the data active = inhibition above about 22%;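 note: 0% = vehicle with agonist and 100% = vehicle without agonist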
* = called active by the depositor; · = no result given; ! = a repeat was not active.

SMILES	CHO parental Ca	TAAR1 agonist	OX1R antag-1	OX1R antag-2	GPR7 antagonist	TAAR1 antagonist	GPR7 antag conf	MCHR1 antag
O=C(CN1CCN(S(=O)(=O)c2ccc(Cl)cc2)CC1)Nc1ccc(F)cc1F	-9.8	·	-31.8	24.2	24.2*	·	33.9*	21.8*
COc1cc(NC(=O)CNc2cccc(S(=O)(=O)N3CCCC3)c2)cc(OC)c1	13.2	2.4	4.1	48.1	31.0*	-10.7	4.0	19.0
O=C(c1cccc([N+](=O)[O-])c1)N1CCN(c2cccc(Cl)c2)CC1	-15.0	-0.3	-24.9	11.5	23.4*	10.5	31.4*	23.7*
CC(=O)c1cccc(NC(=O)CSc2nnc(C(C)N(C)C)n2-c2ccc(F)cc2)c1 (stereo unspecified)	-15.5	-3.5	-24.6	28.4	34.6*	4.2	9.5	-3.5
CC(C)CC[n+]1ccccc1/C=C/c1ccc(N(C)C)cc1	60.7*	19.1	28.7	32.3	76.1*	28.6	77.9*	72.5*
O=C(O)[C@H]1CCCC[C@H]1C(=O)Nc1ccc(S(=O)(=O)N2CCCCC2)cc1	8.0	0.0	-6.6	18.2	22.9*	-3.3	-17.4	-4.9
CCOC(=O)C1(CCCc2ccccc2)CCN(C2CCSCC2)CC1	·	1.3	·	·	42.7*	-10.4	50.5*	32.6*
COc1cccc(/C=N/NC(=O)c2cnccn2)c1	-6.0	3.6	-6.3	18.1	10.7	-17.9	·	·
O=C(CN1CCN(CC(=O)Nc2ccccc2Cl)CC1)Nc1ccc(F)c(F)c1	-3.8	2.7	-18.5	-0.8	48.0*	3.7	42.5*	60.7*
O=C(c1ccccc1-c1ccccc1)N1CCN(c2ccccn2)CC1	-22.8	1.7	-38.2	10.4	26.5*	-4.7	22.9	23.6*
COc1cccc(NC(=O)CN2C(=O)COc3ccc(S(=O)(=O)N4CCC(C)CC4)cc32)c1	-3.7	2.2	-2.5	4.2	23.2*	-11.5	-15.3	0.4
CCCOc1ccc(C(=O)Nc2ccc(N3CCN(C(=O)c4ccco4)CC3)cc2)cc1	-12.6	0.4	-27.2	11.3	-23.1	-4.7	·	·
C=CCOc1ccc(CN(C)CC(=O)Nc2ccc3c(c2)CCC3)cc1	-10.8	9.5	-34.1	11.1	24.0*	13.1	1.2	33.0*
CC1CCCC(=NNC(=O)C2COc3ccccc3O2)C1 (stereo unspecified)	-1.1	-3.1	-12.3	1.5	·	1.4	·	·
Cc1cc(C)cc(NC(=O)C2C3C=CC4(O3)C2C(=O)N(CCCN2CCCC2)C4C(=O)NC2CCCC(C)C2C)c1 (stereo unspecified)	-13.4	0.1	-28.7	15.3	26.7*	-11.7	-18.9	-10.8
COc1cc(C2C3=C(COC3=O)Oc3cc4c(cc32)OCO4)ccc1O (stereo unspecified)	·	1.4	·	·	·	-0.9	·	·
O=C(Nc1ccc(C(F)(F)F)cc1)C1CCN(S(=O)(=O)c2ccc(N3CCCC3=O)cc2)CC1	-6.8	6.5	-9.9	4.4	22.7*	0.5	23.4	48.6*
Nn1cnnc1N/N=C/c1cccc(Cl)c1Cl	·	4.0	·	·	-16.8	-6.3	·	·
CCOC(=O)C1=CCN(S(=O)(=O)c2cccc(Cl)c2)C1c1cccc(Cl)c1 (stereo unspecified)	·	2.4	·	·	·	36.9	·	·
COC(=O)CNC(=O)c1c(-c2ccccc2Cl)noc1C	-1.4	11.9	1.9	0.1	23.2*	-0.6	-1.4	2.0
CC(=O)NC1CCCCN(C)C1=O (stereo unspecified)	·	1.1	·	·	·	0.3	·	·
Cc1cc(=O)oc2cc(OC(=O)c3ccccc3)ccc12	-16.7	0.5	-21.1	9.8	·	-14.8	·	18.2
O=C(c1cccc(Cl)c1)N1CCN(C2CCCCC2)CC1	-11.9	1.7	-26.6	3.5	49.6*	-21.0	5.3	-1.8
Cc1cc(O)cc(=O)n1-c1cccc(C(F)(F)F)c1	·	7.2	·	·	·	-23.5	·	·
C=CCN=C1NC(CCc2ccccc2)C(C(=O)OC)=C(C)N1C (stereo unspecified)	·	0.9	·	·	·	-11.7	·	·
SMILES	CHO parental Ca	TAAR1 agonist	OX1R antag-1	OX1R antag-2	GPR7 antagonist	TAAR1 antagonist	GPR7 antag conf	MCHR1 antag
O=S(=O)(O)c1cc(O)c2c(O)c(N=Nc3cc(Cl)ccc3O)c(S(=O)(=O)O)cc2c1	-8.6	·	-0.5	41.6	-1.9	·	·	·
Cc1c(C)c2c(OCC(=O)O)cc3c(c2oc1=O)CCC(C)(C)O3	-3.8	5.2	1.4	12.6	-22.5	-5.0	·	·
Cc1sc2nc[nH]c(=S)c2c1-c1ccccc1	0.5	19.8	1.4	5.9	27.4*	-4.8	-2.1	7.3
NC(=O)c1ncn([C@@H]2O[C@H](C(=O)N[C@H](Cc3c[nH]c4ccccc34)C(=O)O)[C@@H](O)[C@H]2O)n1	·	1.7	·	·	·	-2.6	·	·
COc1ccccc1/C=C/C(=O)NNC(=O)c1cccs1	-6.3	2.1	4.0	27.2	30.0*	17.3	-3.0	3.5
CCOCCCNC(=O)c1cc2c(s1)-c1ccccc1SC2	-14.2	0.9	-27.8	0.2	-4.7	-4.2	·	·
CN(C)CCNC(=O)c1cc2c(s1)-c1ccc(Cl)cc1SC2	·	8.3	·	·	69.1*	32.9	93.0*	93.5*
Cc1nc(C(=O)O)cc([N+](=O)[O-])c1C	·	-0.2	·	·	·	-30.1	·	·
COc1ccc(-c2sc(Nc3ccccc3)n[n+]2-c2ccc(F)cc2)cc1Br	-13.8	11.1	-1.5	0.0	-2.3	-0.1	·	·
C[C@@H]1CN([C@H](C)CO)C(=O)CCCn2cc(nn2)CO[C@H]1CN(C)C(=O)Nc1cccc(C(F)(F)F)c1	·	2.8	·	·	·	7.9	·	·
CCCCC(c1nnnn1C1CCCC1)N1CCN(C2CCCCC2)CC1 (stereo unspecified)	-17.4	12.5	-29.6	4.8	42.3*	-14.0	47.0*	21.1
O=C(NC1CCCC1)c1nc(-c2ccco2)oc1-c1ccccc1	·	-1.1	·	·	·	-11.1	·	·
COc1cccc(NC(=O)CN2CCN(S(=O)(=O)c3ccc(C(C)C)cc3)CC2)c1	-14.6	4.3	-24.8	13.2	34.6*	10.5	37.6*	28.5*
O=[N+]([O-])c1ccc(CN2CCCCCC2)cc1	-3.6	5.6	-11.9	22.8	-8.8	-15.5	·	·
Cc1onc(-c2ccccc2)c1-c1nnc(-c2ccccc2C(F)(F)F)o1	-23.7	0.1	-31.4	12.2	-6.8	13.2	·	·
O=C(Nc1ccc([N+](=O)[O-])cc1)N1CCc2ccccc2C1	0.1	8.0	-8.0	13.6	3.5	-11.8	·	·
